Data as given in ChEMBL document CHEMBL4138204, “Polyoxygenated Steroids from the Sponge Clathria gombawuiensis” (J Nat Prod, 2017).
Activity calls are given as the source filed them. The rule behind the calls is not given here.

Assays:
Mus musculus [1] = species on record: Mus musculus; assay: Activation of AMPKalpha in differentiated mouse 3T3L1 cells assessed as increase in 2-NBDG uptake at 20 uM by fluorescence microscopic analysis
How it was run: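 Differentiated 3T3-L1 adipocytes were treated with 20 μM compound or 100 nM insulin as a positive control, then exposed to 2-NBDG as the fluorescent glucose analogue. Uptake was imaged by fluorescence microscopy as green signal inside the cells.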

Salmonella typhimurium = assay: Antibacterial activity against Salmonella enterica ATCC 14028 measured after 24 hrs; type: functional, Salmonella enterica subsp. enterica serovar Typhimurium; details: ATCC 14028, 24 h
Kocuria rhizophila = assay: Antibacterial activity against Kocuria rhizophila NBRC 12708 measured after 24 hrs; type: functional; details: NBRC 12708, 24 h
Candida albicans = assay: Antifungal activity against Candida albicans ATCC 10231 measured after 48 to 72 hrs; type: functional
C2C12 [2] = assay: Activation of AMPKalpha in mouse C2C12 cells assessed as increase in phosphorylation of ACC at Ser79 at 20 uM after 30 mins by Western blot analysis; type: cell-based
How it was run: (§1)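 Differentiated mouse C2C12 skeletal myoblasts were given compounds at 20 μM, or Aicar (0.2 mM, AMPK activator), for 30 min. pAMPK (Thr172) and pACC (Ser79) were quantified by Western blot. Mean ± SD of 2–4 independent experiments, compared with vehicle by ANOVA.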

C2C12 [3] = assay: Activation of AMPKalpha phosphorylation at Thr172 in mouse C2C12 cells at 20 uM after 30 mins by Western blot analysis; type: cell-based; how it was run: as §1
Mus musculus [4] = species on record: Mus musculus; assay: Activation of AMPKalpha in differentiated mouse 3T3L1 cells assessed as increase in 2-NBDG uptake pretreated for 30 mins followed by 2-NBDG addition measured after 1 hr by fluorescence assay
How it was run: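 2-NBDG uptake in differentiated 3T3-L1 adipocytes. Cells got compounds at several concentrations, or 100 nM insulin as a positive control. After 1 h incubation, fluorescence was read at ex/em 450/535 nm. Mean ± SD (n = 3), compared with vehicle by ANOVA.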

K562 = assay: Cytotoxicity against human K562 cells after 72 hrs by MTT assay; type: functional, cell-based; details: K562, 72 h
Proteus hauseri = assay: Antibacterial activity against Proteus hauseri NBRC 3851 measured after 24 hrs; type: functional; details: NBRC 3851, 24 h
[5] = Inhibition of isocitrate lyase (unknown origin)
[6] = biological target: Sodium/potassium-transporting ATPase; assay: Inhibition of potassium-activated sodium/potassium ATPase in human placenta using 3-Omethylfluorescein phosphate as substrate measured for 90 secs by fluorescence assay
Aspergillus fumigatus = assay: Antifungal activity against Aspergillus fumigatus HIC 6094 measured after 48 to 72 hrs; type: functional
[7] = Inhibition of recombinant sortase A (unknown origin) using Dabcyl-QALPETGEE-Edans as substrate measured after 1 hr by fluorescence assay; set-up: species or system Bacteria
Staphylococcus aureus = assay: Antibacterial activity against Staphylococcus aureus ATCC 6538P measured after 24 hrs; type: functional
[8] = system: Trichophyton mentagrophytes; assay: Antifungal activity against Trichophyton mentagrophytes IFO 40996 measured after 48 to 72 hrs; type: functional
Escherichia coli = assay: Antibacterial activity against Escherichia coli ATCC 35270 measured after 24 hrs; type: functional; details: ATCC 35270, 24 h
Bacillus spizizenii = assay: Antibacterial activity against Bacillus subtilis ATCC 6633 measured after 24 hrs; type: functional; details: ATCC 6633, 24 h
Trichophyton rubrum = assay: Antifungal activity against Trichophyton rubrum IFO 9185 measured after 48 to 72 hrs; type: functional
A549 = assay: Cytotoxicity against human A549 cells after 72 hrs by MTT assay; type: functional, cell-based; details: A549, 72 h
C2C12 [9] = assay: Activation of AMPKalpha phosphorylation at Thr172 in mouse C2C12 cells at 5 to 20 uM after 30 mins in presence of AMPK inhibitor dorsomorphin by Western blot analysis; type: cell-based
How it was run: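 C2C12 myoblasts were exposed to compound at 5, 10 and 20 μM for 30 min, with compound C pretreatment used to test AMPK dependence. pAMPK (Thr172) was measured by Western blot. Mean ± SD (n = 3), compared with control.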

Structure (SMILES)	Activity (Mus musculus [1])	MIC (Salmonella typhimurium)	MIC (Kocuria rhizophila)	MIC (Candida albicans)	Activity (Mus musculus [4])	MIC (Proteus hauseri)	IC50 [5]	IC50 [6]	MIC (Aspergillus fumigatus)	IC50 [7]	MIC (Staphylococcus aureus)	MIC [8]	MIC (Escherichia coli)	MIC (Bacillus spizizenii)	MIC (Trichophyton rubrum)	Activity (C2C12 [2])	Activity (C2C12 [3])	IC50 (K562)	IC50 (A549)	Activity (C2C12 [9])
CC(C)[C@H](C)[C@@H](O)[C@H](O)[C@@H](C)[C@H]1CC(=O)[C@@H]2[C@@H]3[C@@H](O)[C@H](O)[C@H]4[C@H](O)[C@@H](O)CC[C@]4(C)[C@H]3CC[C@]12C	Active	> 128 µM	> 128 µM	> 128 µM	Dose-dependent effect	> 128 µM	> 128 µM	> 128 µM	> 128 µM	> 128 µM	> 128 µM	> 128 µM	> 128 µM	> 128 µM	> 128 µM	Active	Active	> 10 µM	> 10 µM	–
CC(C)C[C@@H](O)[C@H](O)[C@@H](C)[C@H]1CC(=O)[C@@H]2[C@@H]3[C@@H](O)[C@H](O)[C@H]4[C@H](O)[C@@H](O)CC[C@]4(C)[C@H]3CC[C@]12C	Active	> 128 µM	> 128 µM	> 128 µM	Dose-dependent effect	> 128 µM	> 128 µM	> 128 µM	> 128 µM	> 128 µM	> 128 µM	> 128 µM	> 128 µM	> 128 µM	> 128 µM	Active	Active	> 10 µM	> 10 µM	–
CC(C)[C@H](C)[C@@H](O)[C@H](O)[C@@H](C)[C@H]1CC(=O)[C@@H]2[C@@H]3[C@@H](OS(=O)(=O)O)[C@H](O)[C@H]4[C@H](O)[C@@H](O)CC[C@]4(C)[C@H]3CC[C@]12C	–	> 128 µM	> 128 µM	> 128 µM	–	> 128 µM	> 128 µM	> 128 µM	> 128 µM	> 128 µM	> 128 µM	> 128 µM	> 128 µM	> 128 µM	> 128 µM	Active	Active	> 10 µM	> 10 µM	–
CC(C)[C@H](C)[C@@H](O)[C@H](O)[C@@H](C)[C@H]1CC(=O)[C@H]2[C@@H]3[C@@H](O)[C@H](O)[C@H]4[C@H](O)[C@@H](O)CC[C@]4(C)[C@H]3CC[C@]12C	Active	> 128 µM	> 128 µM	> 128 µM	Dose-dependent effect	> 128 µM	> 128 µM	> 128 µM	> 128 µM	> 128 µM	> 128 µM	> 128 µM	> 128 µM	> 128 µM	> 128 µM	Active	Active	> 10 µM	> 10 µM	inactive

Continued, in another order:

Activity (Mus musculus [1])	MIC (Salmonella typhimurium)	MIC (Kocuria rhizophila)	MIC (Candida albicans)	Activity (Mus musculus [4])	MIC (Proteus hauseri)	IC50 [5]	IC50 [6]	MIC (Aspergillus fumigatus)	IC50 [7]	MIC (Staphylococcus aureus)	MIC [8]	MIC (Escherichia coli)	MIC (Bacillus spizizenii)	MIC (Trichophyton rubrum)	Structure (SMILES)	Activity (C2C12 [2])	Activity (C2C12 [3])	IC50 (K562)	IC50 (A549)	Activity (C2C12 [9])
Active	> 128 µM	> 128 µM	> 128 µM	Dose-dependent effect	> 128 µM	> 128 µM	> 128 µM	> 128 µM	> 128 µM	> 128 µM	> 128 µM	> 128 µM	> 128 µM	> 128 µM	CC(C)[C@H](C)[C@@H](O)C[C@@H](C)[C@H]1CC(=O)[C@H]2[C@@H]3[C@@H](O)[C@H](O)[C@H]4[C@H](O)[C@@H](O)CC[C@]4(C)[C@H]3CC[C@]12C	Active	Active	> 10 µM	> 10 µM	–
–	> 128 µM	> 128 µM	> 128 µM	–	> 128 µM	> 128 µM	> 128 µM	> 128 µM	> 128 µM	> 128 µM	> 128 µM	> 128 µM	> 128 µM	> 128 µM	CC(C)C[C@H](O)C[C@@H](C)[C@H]1CC(=O)[C@@H]2[C@@H]3[C@@H](O)[C@H](O)[C@H]4[C@H](O)[C@@H](O)CC[C@]4(C)[C@H]3CC[C@]12C	Active	Active	> 10 µM	> 10 µM	–
Active	> 128 µM	> 128 µM	> 128 µM	Dose-dependent effect	> 128 µM	> 128 µM	> 128 µM	> 128 µM	> 128 µM	> 128 µM	> 128 µM	> 128 µM	> 128 µM	> 128 µM	CC(C)[C@@H](CC[C@@H](C)[C@H]1CC(=O)[C@@H]2[C@@H]3[C@@H](O)[C@H](O)[C@H]4C[C@@H](O)CC[C@]4(C)[C@H]3CC[C@]12C)[C@@H](C)O	Active	Active	> 10 µM	> 10 µM	–
